# In ChEMBL document CHEMBL2331455, “Potent vasorelaxant analogs from chemical modification and biotransformation of isosteviol” (Eur J Med Chem, 2013):
# Test system: Aorta
# Assay: Vasorelaxant activity in Sprague-Dawley rat aorta assessed as reduction of phenylephrine-induced contraction
# Type: functional, tissue-based
# Details: not given
# In short: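 Aortic rings held in HPSS (140 mM NaCl, 5 mM KCl, 2 mM CaCl2, 1 mM MgCl2, 5 mM HEPES, 11 mM glucose, pH 7.4) and equilibrated 2 h with several buffer changes. Isometric force changes were recorded continuously. Acetylcholine served as positive control.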
row,Compound,EC50
1,C[C@@]12CCC[C@@](C)(C(=O)O)[C@H]1CC[C@@]13C[C@@H](O)[C@@](C)(CC[C@@H]21)[C@@H]3O,303 nM
2,CC(=O)O[C@@H]1C[C@@]23C[C@]1(C)CC[C@H]2[C@]1(C)CCC[C@@](C)(C(=O)O)[C@H]1C[C@@H]3O,59.7 nM
3,CC(=O)OCC[N+](C)(C)C [ACETYLCHOLINE IODIDE],65 nM
4,C[C@@]12CC[C@@H]3[C@@](CC[C@H]4[C@@]3(C)CCC[C@@]4(C)C(=O)O)(CC1=O)C2 [ISOSTEVIOL],57.4 nM

# Stronger by EC50, values ahead:
row,EC50,Compound
1,4.88 nM,CC(=O)O[C@@H]1C[C@]23CC[C@H]4[C@@](C)(CCC[C@@]4(C)C(=O)O)[C@@H]2CC[C@@]1(C)C3
2,41.8 nM,C[C@@]12CC[C@H]3[C@]4(C)CCC[C@@](C)(C(=O)O)[C@H]4C[C@H](O)[C@]3(C[C@H]1O)C2
3,39.8 nM,C[C@@]12CC[C@H]3[C@]4(C)CCC[C@@](C)(C(=O)O)[C@H]4C[C@@H](O)[C@]3(C[C@H]1O)C2
4,19.5 nM,CC(=O)O[C@@H]1C[C@]23CC[C@H]4[C@@](C)(CCC[C@@]4(C)C(=O)O)[C@@H]2CC[C@@]1(C)[C@@H]3O
5,29.1 nM,C[C@@]12CC[C@@H]3[C@@](CC[C@H]4[C@@]3(C)CCC[C@@]4(C)C(=O)O)(C[C@H]1O)C2
6,3.46 nM,C[C@@]12CC[C@H]3[C@]4(C)CCC[C@@](C)(C(=O)O)[C@H]4C[C@H](O)[C@]3(CC1=O)C2

# Test system: Vero
# Assay: Cytotoxicity against african green monkey Vero cells
# Type: cell-based
# Details: chlorocebus sabaeus
row,Compound,Activity
1,C[C@@]12CC[C@H]3[C@]4(C)CCC[C@@](C)(C(=O)O)[C@H]4C[C@H](O)[C@]3(CC1=O)C2,Non-toxic
